Hits are enriched below; roughly 9.4% of the tested compounds scored in any of these assays.
Lmaj promast = inhibitors of Leishmania major promastigote growth | Leishmania major promastigotes, resazurin fluorescence viability | inhibition, % at 10 µM | 9% of 200,000 active; in the data active = inhibition above about 50%;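 note: promastigotes grown with compound for 44 hours at 28 °C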
Beta cell apopt = blocks beta cell apoptosis; protection from apoptosis, % (concentration not given with the values); 0.8% of 300,000 active; INS-1E cytokine-induced death, ATP luminescence, 48 h; percent of positive-control rescue, neutral wells zero;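 active = Every replicate reaches about 75%, or at least half do and their mean reaches it too, limit read from the data; inconclusive = At least half of replicates reach the limit but their mean does not; inactive = Under half of replicates reach the limit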;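 note: 0% = cytokine-treated negative control wells and 100% = positive control rescue; higher means more ATP so stronger rescue from cytokine killing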
Mdm2 MdmX PPI = disrupts the human Mdm2-MdmX interaction; SaOS-2 split-luciferase Mdm2/MdmX complementation, luminescence; inhibition, % at 8 µM; 3% of 330,000 active;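 active = inhibition of at least 50% at 8 µM in the primary screen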
Target sequence (O15151 whole entry, looked up): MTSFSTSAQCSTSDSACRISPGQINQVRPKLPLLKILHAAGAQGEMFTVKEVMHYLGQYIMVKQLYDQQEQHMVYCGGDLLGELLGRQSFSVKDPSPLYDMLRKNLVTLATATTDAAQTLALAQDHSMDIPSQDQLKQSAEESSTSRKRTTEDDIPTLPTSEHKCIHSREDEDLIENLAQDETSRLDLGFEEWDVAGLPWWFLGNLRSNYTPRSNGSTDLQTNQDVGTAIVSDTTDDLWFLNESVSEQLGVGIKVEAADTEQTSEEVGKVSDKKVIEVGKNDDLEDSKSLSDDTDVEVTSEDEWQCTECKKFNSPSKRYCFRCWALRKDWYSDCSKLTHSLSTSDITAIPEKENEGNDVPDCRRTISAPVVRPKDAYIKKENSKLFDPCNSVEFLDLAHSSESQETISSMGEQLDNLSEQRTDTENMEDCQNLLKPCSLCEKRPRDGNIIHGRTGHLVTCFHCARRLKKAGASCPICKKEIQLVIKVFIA
Target sequence (Q00987 whole entry, looked up): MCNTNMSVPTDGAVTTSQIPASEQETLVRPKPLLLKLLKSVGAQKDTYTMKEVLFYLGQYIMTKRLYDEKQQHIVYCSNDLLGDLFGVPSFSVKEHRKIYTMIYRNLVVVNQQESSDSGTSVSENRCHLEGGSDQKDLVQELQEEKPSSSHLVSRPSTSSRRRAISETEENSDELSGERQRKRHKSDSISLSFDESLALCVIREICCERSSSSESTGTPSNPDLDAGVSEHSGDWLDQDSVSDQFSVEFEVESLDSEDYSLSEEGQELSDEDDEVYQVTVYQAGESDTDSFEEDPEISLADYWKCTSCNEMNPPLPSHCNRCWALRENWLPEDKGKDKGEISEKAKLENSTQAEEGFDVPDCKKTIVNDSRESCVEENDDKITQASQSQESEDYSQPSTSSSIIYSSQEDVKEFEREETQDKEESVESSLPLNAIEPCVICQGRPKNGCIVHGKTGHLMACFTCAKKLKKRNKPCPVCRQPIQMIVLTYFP
CSC inhib = cancer stem cell inhibition; AID 2717; cancer stem cell-like cells viability, luminescence; inhibition, % at 7.5 µM; 1.1% of 300,000 active; in the data active = inhibition above about 75%; inconclusive = no clear call, values can overlap the other calls; tested in HMLE shEcad cells
SKKanGAS inh = inhibitors of SKKanGAS S. pyogenes growth in kanamycin (SK-promoter or general growth effect). BacTiter-Glo, 6 h. inhibition, % at 7.5 µM. 1.3% of 300,000 active;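 active = mean replicate score, as percent of positive control median, at least 50; inconclusive = mean below 50 but one replicate at or above 50; inactive = mean and every replicate below 50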;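 note: strain carries kanamycin resistance gene driven by streptokinase promoter and grows in 40 µg/ml kanamycin; loss of luminescence reflects streptokinase promoter inhibition or plain growth inhibition; 0% = median of DMSO wells and 100% = positive control at its reference dose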
T cruzi repl = blocks replication of Trypanosoma cruzi. 1.4% of 300,000 active. T. cruzi beta-gal in NIH3T3, luminescence, 90 h. inhibition, % (no concentration beside the values). AID 1885;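 active = mean inhibition across valid replicates above about 55%, limit read from the data; inconclusive = mean below that limit but half or more replicates reach it; inactive = mean below it, under half of replicates reach it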;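 note: signal also drops with host cell toxicity which is not excluded here; 0% = plate median of DMSO wells and 100% = zero luminescence signal; higher percent means less beta-gal luminescence so fewer parasites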
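Incubation – ≥90 h infection period, 3 h prior cell attachment · System – NIH/3T3 fibroblasts plus reporter T. cruzi · Doses – compound pinned at 50 nL/well, DMSO · Read-out basis – percent inhibition of parasite-derived β-gal signal · Signal – luminescent β-galactosidase signal after 60 min lysis · Also added – 5000 T. cruzi trypomastigotes/well · Medium – Low-serum DMEM with 2% FBS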
Mdm2-MdmX conf = human Mdm2/MdmX binding inhibition, confirmed; 55% of 10,000 active; luminescent assay; inhibition, % at 8 µM; shares compounds with Mdm2 MdmX PPI; in the data active = inhibition above about 40%
Full FLuc ctr = counter-screen for Mdm2/MdmX inhibitors: full-length luciferase; inhibition, % at 8 µM; SaOS-2 full-length luciferase counterscreen, luminescence; 77% of 6,200 active; AID 504607; shares compounds with Mdm2 MdmX PPI;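 active = mean inhibition at 8 µM reaching about 37%, which flags the compound as non-specific, limit read from the data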;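 note: p53-null SaOS-2 cells with luciferase driven by a doxycycline-inducible promoter; compound on cells about two nights before reading with doxycycline added after day one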
An asterisk follows results filed as active; ? = inconclusive; · = not tested or not shown; ! = not confirmed by another sample.

SMILES	Lmaj promast	Beta cell apopt	Mdm2 MdmX PPI	CSC inhib	SKKanGAS inh	T cruzi repl	Mdm2-MdmX conf	Full FLuc ctr
CN(CC(=O)Nc1ccccc1Br)C(=O)c1cccnc1Nc1cccc(C(F)(F)F)c1	·	0.6	56.4*	·	41.1	5.1	-3.0	·
CC(=O)N1CCN(c2nc(C)nc3sc4c(c23)CCC(C)C4)CC1 (centres undefined)	7.3	4.7	2.2	-6.3	-5.3	9.0	·	·
CCN1CCN(c2cc(C(C)C)nc3c(-c4ccccc4)c(C)nn23)CC1	·	3.4	54.6*	-4.2	2.5	6.2	27.9	·
OCCNCc1cc(Br)ccc1OCc1ccccc1	4.1	-10.8	2.7	-3.4	15.1	2.8	·	·
S=C1NC2=C(CCCC2=C2SCCS2)C(c2ccccc2)N1 (centres undefined)	13.1	-20.7	64.8*	42.3	4.2	28.4	23.4	·
Cn1cc(CN2CCN(c3ccc(Cl)cn3)CC2)c(-c2ccccc2F)n1	1.4	1.0	8.8	-5.0	-5.7	17.5	·	·
O=C(CCN1C(=O)/C(=C/c2ccccc2F)SC1=S)N[C@@H](CO)Cc1ccccc1	·	·	80.0*	21.4	3.6	-6.1	36.5	54.0*
COc1ccccc1N1CCN(c2nc(N)c(C#N)c(CC#N)c2C#N)CC1	0.6	1.3	15.2	-8.1	10.5	14.9	·	·
CC1(c2nnc(-c3cccc(Cl)c3)o2)CC(c2ccc(Br)cc2)=NO1 (centres undefined)	·	-3.9	3.9	-0.1	-2.0	-13.4	·	·
Cc1ccc2nc(-c3ccccc3)cn2c1	23.7	32.4	67.4*	-17.8	37.7	-16.4	58.0*	32.2
N=c1c2c(-c3ccccc3)c(-c3ccccc3)oc2ncn1CCN1CCOCC1	16.3	·	26.7	16.2	15.6	43.9	·	·
CSc1c(CC(=O)Nc2ccccc2)n(Cc2ccccc2)c2ccccc12	4.1	7.5	59.6*	-6.4	-4.7	19.6	6.9	·
COc1cc(NC(=O)c2cc(-c3ccccc3)nc3c2cnn3C(C)C)cc(OC)c1OC	·	26.0	62.9*	29.0	·	·	27.9	·
CC(C)(O)C#Cc1ccc(CN2CCN(Cc3ccccc3)C(CCO)C2)cc1 (centres undefined)	7.6	-7.0	-9.2	-3.3	20.0	0.0	·	·
CCCCn1c(=O)[nH]c(=O)c2c1nc(-c1ccc(-c3ccccc3)cc1)n2C	·	6.3	62.3*	12.7	11.9	8.0	35.4	94.4*
CC(C)CN(C(=O)COC(=O)C12CC3CC(CC(C3)C1)C2)c1c(N)n(Cc2ccccc2)c(=O)[nH]c1=O	·	98.7*	61.1*	22.6	0.7	5.8	72.4*	47.0*
CCO[C@H]1OC(C(=O)N2CCCCCCC2)=C[C@@H](c2coc3ccccc3c2=O)[C@@H]1CCCO	-6.0	4.4	0.9	-1.0	2.1	12.6	·	·
CC(=O)Nc1ccc(S(=O)(=O)NCCN2CCNC2=O)cc1Cl	·	-2.4	17.8	5.6	-19.0	-17.0	·	·
COc1cccc(CNC(=O)CCC2CCCN(C(=O)CCC(F)(F)F)C2)c1 (centres undefined)	7.1	-4.9	-5.2	-6.4	3.0	-3.1	·	·
O=[N+]([O-])c1ccc(/C=C/c2ccc3cccc(O)c3n2)cc1	·	19.8	-109.3	39.4	-1.3	-5.0	·	·
COc1ccc(CCNC(=O)/C=C/c2ccc3ccccc3n2)cc1OC	·	·	58.4*	64.4	-2.4	24.5	69.3*	54.2*
CCOc1ccc(-c2ncncc2-c2ccccc2OC)c(O)c1	·	-13.1	30.6	-0.4	0.8	41.3	·	·
O=C(NCc1cn2ccccc2n1)C1CCC(=O)N(Cc2ccccc2F)C1 (centres undefined)	·	-6.4	8.6	16.2	-12.2	5.8	·	·
CC(=O)N1CCc2cc(S(=O)(=O)N3c4ccccc4CC3C)ccc21 (centres undefined)	14.0	11.8	60.6*	-5.7	0.6	3.4	53.8*	57.8*
CCCn1c(=O)c(C(=O)NCCc2ccccc2)c(O)c2ccccc21	·	2.3	-13.6	38.4	8.7	-6.4	·	·
SMILES	Lmaj promast	Beta cell apopt	Mdm2 MdmX PPI	CSC inhib	SKKanGAS inh	T cruzi repl	Mdm2-MdmX conf	Full FLuc ctr
CCOC(CNc1c([N+](=O)[O-])c(=O)n(C)c(=O)n1C)OCC	-7.6	-6.8	21.3	·	2.9	-11.3	·	·
COc1cc([N+](=O)[O-])c(OC)cc1SCc1n[nH]c(=S)n1-c1ccc(F)cc1	·	3.2	-9.2	18.2	0.8	10.1	·	·
C=C1c2cc3c(cc2NC(=S)N1Cc1ccccc1)OCO3	·	4.3	3.3	18.8	3.2	-14.3	·	·
COc1ccc(-c2cc(C(=O)Nc3ccccc3O)c3ccccc3n2)cc1OC	-4.6	16.5	52.1*	31.3	16.6	-23.1	51.9*	106.9*
COc1ccc(NS(=O)(=O)c2cc(NC(=O)c3cnc(C)cn3)ccc2N2CCCCC2)cc1	27.5	·	15.0	30.6	13.7	42.5	·	·
N/C(=N\OC(=O)CSc1ccccc1)c1ccccn1	·	-5.8	-27.9	12.8	-8.8	-16.1	·	·
CCOC(=O)/C=c1\s/c(=C\c2ccc(C(=O)OC)cc2)c(=O)n1CC(=O)Nc1ccccc1	-4.5	-0.4	62.3*	2.2	-1.4	-26.3	15.2	·
O=C(NC1CCCCC1)C(c1ccccc1)N(C(=O)Cc1ccsc1)c1ccccc1 (centres undefined)	1.2	-8.3	18.4	-8.0	2.0	-0.5	·	·
COc1cc(OC)cc(C(=O)NC(=S)Nc2cc3oc4ccccc4c3cc2OC)c1	-4.2	26.8	72.2*	·	-3.8	13.8	3.6	·
O=C(Nc1cc(S(=O)(=O)N2CCOCC2)ccc1N1CCOCC1)c1ccccc1F	·	4.4	-19.8	-9.6	·	·	·	·
COc1cc(/C=C2\SC(=Nc3ccc(O)cc3)NC2=O)cc(OC)c1O	-0.6	6.2	55.9*	49.5	-4.1	-16.8	41.2*	81.1*
O=C(NCC1CCCO1)c1cccc2c1C(=O)c1ccc(N3CCC(Cc4ccccc4)CC3)cc1S2(=O)=O (centres undefined)	·	9.9	53.7*	·	·	·	18.6	·
c1cc2[nH]snc2c2nc(C3CC3)nc12	3.2	-5.6	71.6*	-10.4	-2.1	-8.7	72.8*	26.4
CC1=C(C(=O)OCc2ccc3c(c2)OCO3)C(c2ccccc2)NC(=O)N1 (centres undefined)	18.7	-15.4	87.0*	42.0	-9.1	-21.0	90.9*	51.5*
CCCc1sc(N/N=C/c2ccccn2)nc1-c1ccc(Br)cc1	96.5*	110.6*	74.8*	126.0*	67.1*	65.5*	24.2	·
COC(=O)C1=C(C)N(Cc2ccccc2)C(=NCCc2c[nH]c3ccccc23)N[C@H]1c1cccc(F)c1	·	21.5	98.4*	122.9*	·	·	50.6*	55.6*
O=c1c(Cl)c(Cl)cnn1Cc1ccc(F)cc1	73.3*	111.6*	93.4*	-23.3	1.8	-17.5	34.6	·
C/C(=N\Nc1cc(C)nc(-c2ccccc2O)n1)c1ccccc1O	·	-1.7	89.4*	80.4*	73.8*	34.8	82.0*	40.9*
Cc1[nH]c2ccccc2c1/C=N/Nc1nc(Nc2ccccc2)nc(N2CCOCC2)n1	99.6*	12.0	58.5*	33.2	4.7	51.5	29.7	·
